Data published in ChEMBL document CHEMBL1142895, “Discovery of a new insecticide lead by optimizing a target-diverse scaffold: tetrazolinone derivatives” (2007).
Calls of active or inactive are those of the source. No cut-off for these calls is given here.

Key:
[1] = test system: Radish; experiment: Herbicidal activity against Raphanus sativus at 450 g ai/ha in greenhouse in vivo test; assay type: functional, organism-based
[2] = test system: Echinochloa crus-galli; experiment: Herbicidal activity against Echinochloa crus-galli at 450 g ai/ha in greenhouse in vivo test; assay type: functional, organism-based
[3] = test system: Brassica rapa subsp. oleifera; experiment: Inhibition of stem growth of Brassica campestris at 100 mg/L; assay type: functional
In short: (§1)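 Seeds of each species were grown in Petri dishes with 10 seeds per dish, at 28 °C, 70–80% RH, 16:8 h light:dark photoperiod and 3000 lx light for 5 days. Root and stem lengths were measured for the 10 seeds and averaged. Each test and its controls were run in three replicates, and the data were given probit analysis.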

[4] = test system: Cucumis sativus; experiment: Inhibition of stem growth of Cucumis sativus at 100 mg/L; assay type: functional; in short: as §1
[5] = test system: Triticum aestivum; experiment: Inhibition of stem growth of Triticum aestivum at 100 mg/L; assay type: functional; in short: as §1
[6] = test system: Cucumis sativus; experiment: Herbicidal activity against Cucumis sativus at 450 g ai/ha in greenhouse in vivo test; assay type: functional, organism-based
[7] = test system: Cucumis sativus; experiment: Inhibition of root growth of Cucumis sativus at 100 mg/L; assay type: functional; in short: as §1
[8] = test system: Tetranychus cinnabarinus; experiment: Insecticidal activity against Tetranychus cinnabarinus at 250 mg/L; assay type: functional
In short: (§2)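 Groups of 10 of each species were placed in glass Petri dishes and sprayed with test solution using a Potter sprayer. After air-drying, they were held under normal rearing conditions. Mortality at 72 h was taken from the number and size of live larvae relative to untreated controls.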

[9] = test system: Sorghum bicolor; experiment: Inhibition of root growth of Sorghum bicolor at 100 mg/L; assay type: functional; in short: as §1
[10] = test system: Brassica rapa subsp. oleifera; experiment: Herbicidal activity against Brassica campestris at 450 g ai/ha in greenhouse in vivo test; assay type: functional, organism-based
[11] = test system: Echinochloa crus-galli; experiment: Inhibition of root growth of Echinochloa crus-galli at 100 mg/L; assay type: functional; in short: as §1
[12] = test system: Radish; experiment: Inhibition of stem growth of Raphanus sativus at 100 mg/L; assay type: functional; in short: as §1
[13] = test system: Sorghum bicolor; experiment: Inhibition of stem growth of Sorghum bicolor at 100 mg/L; assay type: functional; in short: as §1
[14] = test system: Aphis; experiment: Insecticidal activity against Aphis medicagini at 250 mg/L; assay type: functional; in short: as §2
[15] = test system: Triticum aestivum; experiment: Herbicidal activity against Triticum aestivum at 450 g ai/ha in greenhouse in vivo test; assay type: functional, organism-based
[16] = test system: Echinochloa crus-galli; experiment: Inhibition of stem growth of Echinochloa crus-galli at 100 mg/L; assay type: functional; in short: as §1
[17] = test system: Brassica rapa subsp. oleifera; experiment: Inhibition of root growth of Brassica campestris at 100 mg/L; assay type: functional; in short: as §1
[18] = test system: Triticum aestivum; experiment: Inhibition of root growth of Triticum aestivum at 100 mg/L; assay type: functional; in short: as §1
[19] = test system: Radish; experiment: Inhibition of root growth of Raphanus sativus at 100 mg/L; assay type: functional; in short: as §1
[20] = test system: Sorghum bicolor; experiment: Herbicidal activity against Sorghum bicolor at 450 g ai/ha in greenhouse in vivo test; assay type: functional, organism-based

| SMILES | Activity [1] | Activity [2] | inhibition at 100 µg/mL [3] [%] | inhibition at 100 µg/mL [4] [%] | inhibition at 100 µg/mL [5] [%] | Activity [6] | inhibition at 100 µg/mL [7] [%] | Activity [8] [%] | inhibition at 100 µg/mL [9] [%] | Activity [10] | inhibition at 100 µg/mL [11] [%] | inhibition at 100 µg/mL [12] [%] | inhibition at 100 µg/mL [13] [%] | Activity [14] [%] | Activity [15] | inhibition at 100 µg/mL [16] [%] | inhibition at 100 µg/mL [17] [%] | inhibition at 100 µg/mL [18] [%] | inhibition at 100 µg/mL [19] [%] | Activity [20] |
| --- | --- | --- | --- | --- | --- | --- | --- | --- | --- | --- | --- | --- | --- | --- | --- | --- | --- | --- | --- | --- |
| CCOC(=O)Cn1nnn(-c2ccc(Cl)cc2)c1=O | inactive | inactive | 70 | 0 | 30 | inactive | 0 | 0 | 20 | inactive | 0 | 40 | 20 | 8.3 | inactive | 0 | 85 | 30 | 80 | inactive |
| C=CCSc1nnc(Cn2nnn(-c3ccc(Cl)cc3)c2=O)s1 | inactive | inactive | 40 | 0 | 40 | inactive | 0 | 72.9 | 60 | inactive | 60 | 40 | 0 | 0 | inactive | 70 | 60 | 50 | 40 | inactive |
| CCCCCCCCSc1nnc(Cn2nnn(-c3ccc(Cl)cc3)c2=O)s1 | inactive | inactive | 0 | 0 | 0 | inactive | 30 | 2.9 | 50 | inactive | 40 | 0 | 0 | 0 | inactive | 0 | 40 | 30 | 40 | inactive |
| Cc1ccccc1CSc1nnc(Cn2nnn(-c3ccc(Cl)cc3)c2=O)s1 | inactive | inactive | 30 | 0 | 60 | inactive | 0 | 0 | 0 | inactive | 60 | 40 | 30 | 0 | inactive | 70 | 50 | 60 | 40 | inactive |
| C=CCn1nnn(-c2ccccc2Cl)c1=O |  | inactive | 60 | 60 | 50 | inactive | 0 | 98.6 | 0 | inactive | 0 | 0 | 0 | 1.7 | inactive | 0 | 0 | 50 | 0 | inactive |
| CC(C)(C)c1ccc(CSc2cnn(C(C)(C)C)c(=O)c2Cl)cc1 [PYRIDABEN] |  |  |  |  |  |  |  | 100 |  |  |  |  |  |  |  |  |  |  |  |  |
